Measurements reported in the RNAGym collection of RNA variant scans (doi:10.1126/science.aae0568).
Fewer inactive variants are shown than the library holds.

B1: tRNA (parent)
chain: GUUCCGUUGGCGUAAUGGUAACGCGUCUCCCUCCUAAGGAGAAGACUGCGGGUUCGAGUCCCGUACGGAACG

Variants of: B1
Assay: yeast fitness relative to wild type (ratio to wild type); higher = fitter; tRNA-Arg(CCU), competitive growth, 37 C, YPD
Method in brief: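 For this measurement, the tRNA-Arg(CCU) gene was varied by chemical synthesis at a 3% per-site mutation rate across 69 sites, and each variant was placed at the native genomic locus in Saccharomyces cerevisiae. The pooled strains went through a 24-hour competition in YPD at 37°C in six parallel replicates, with amplicons from start and end populations read by 100-nucleotide paired-end sequencing. Darwinian fitness relative to wild type followed from the change in each genotype's frequency. Genotypes needed ≥ 100 starting reads, and estimates < 0.5 were set to 0.5.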

Row | Variant | yeast fitness
1 | G9C A14U G48C A69U | ≤ 0.5
2 | G9A U13G A36G | 0.574
3 | G9C A14U C24G U35G G50C | ≤ 0.5
4 | G9A G18A C24G A45U | 0.52
5 | G9A C34A G58A A70C | ≤ 0.5
6 | G9A G48A G50C A65G C66U | ≤ 0.5
7 | G9A C31U C49U A69C | ≤ 0.5
8 | G9A U16G A42C | 0.955
9 | G9A C34U A69U | 0.549
10 | G9A G38A A69C | 0.724
11 | G9A G51A A57U U59C | ≤ 0.5
12 | G9C A14G A57U C60A C61G | ≤ 0.5
13 | G9A G50A C55U | 0.59
14 | G9A C31G A65C | ≤ 0.5
15 | G9A G25U A36U G56C A65C | 0.717
16 | G9A U26C A36U G39A | ≤ 0.5
17 | G9A U26A A43U A65U | 0.562
18 | G9A U32G | 0.616
19 | G9A C31A A43U C61A | ≤ 0.5
20 | G9A C49U A69U | 0.785
21 | G9C A15C U35C U59A | 0.605
22 | G9A U26G A69G A70C | ≤ 0.5
23 | G9A U16C C29G C31A C33G G41A A43G | ≤ 0.5
24 | G9A C33U | 0.897

Row | Variant | yeast fitness
25 | G9C A15G | 0.633
26 | G9A U28C | 0.855
27 | G9A C62U | 0.916
28 | G9A C62G | 0.896
29 | G9A C33G G44A C49G | 0.607
30 | G9C A14G G52C C60A | ≤ 0.5
31 | G9A G12U A14U A65U | ≤ 0.5
32 | G9A C33U A42C A69U | ≤ 0.5
33 | G9A U28C G44A G68C | ≤ 0.5
34 | G9A C33U C55G | 0.66
35 | G9A U35A A43C | ≤ 0.5
36 | G9C A14U C27G C29U C46U C60G | 0.596
37 | G9A U16A | 1.08
38 | G9A U16C | 1.05
39 | G9A U28A A45G | 0.645
40 | G9C A14C A20U G23C C31U C55U | ≤ 0.5
41 | G9A G68A | 0.864
42 | G9A G18A C60G | ≤ 0.5
43 | G9A U13A | 1.03
44 | G9C A15G A21U G56A A57G G67A | 0.593
45 | G9A U28G A40C A42G | 0.76
46 | G9A C31A A42C A57G | 0.522
47 | G9A G12A C22U U53G | ≤ 0.5
48 | G9A G38A C62U | 0.939

Row | Variant | yeast fitness
49 | G9A G38C C66U | ≤ 0.5
50 | G9A U26A G56A G67A | ≤ 0.5
51 | G9A U26G C60A | 0.539
52 | G9C A15U C60G C61G G68C | ≤ 0.5
53 | G9A C30U | 0.888
54 | G9A G12C G25C C30G C31A G50A G51C | ≤ 0.5
55 | G9A G12C C31A C33G A45G A70U | ≤ 0.5
56 | G9A G23C U59A | ≤ 0.5
57 | G9A G23C C30G A40U C46U | 0.58
58 | G9C A15U C24U U53G C62G | ≤ 0.5
59 | G9A C34G U53C A57C A69U | ≤ 0.5
60 | G9A G10C C34A | ≤ 0.5
61 | G9C A15C C34G | ≤ 0.5
62 | G9A G63C | 0.872
63 | G9C A14U A42G | ≤ 0.5
64 | G9A C30G U32C A40G G50C A57U | ≤ 0.5
65 | G9A G17C C29G | 0.567
66 | G9A C34A A45C | 0.541
67 | G9A C49U C55A | ≤ 0.5
68 | G9C A15C C29A G58A C61G A70U | ≤ 0.5
69 | G9A G23C A37G | ≤ 0.5
70 | G9A U26C C49U | 0.685
71 | G9A U53A A65C A70C | ≤ 0.5
72 | G9A U32C C33G A37G G52A C55U A65U | 0.583

Row | Variant | yeast fitness
73 | G9A C31U A40C C66A | ≤ 0.5
74 | G9A U28C A37U U47A C61U | 0.871
75 | G9A U19C A43U | 0.713
76 | G9A U35A A37U C46U A65C | 0.633
77 | G9A U16C A20G A42G | ≤ 0.5
78 | G9A G67U | 0.863
79 | G9A G25C C30U G51C G58U | ≤ 0.5
80 | G9A U59A | 0.936
81 | G9A C33U A37U | 0.605
82 | G9C A14C A15U G23A C34A | ≤ 0.5
83 | G9A G10A C31G G52A C61G | ≤ 0.5
84 | G9A G10C G17A G25A | ≤ 0.5
85 | G9A C31U A37C G63A | ≤ 0.5
86 | G9C A14C G44C U47C A57C | ≤ 0.5
87 | G9A G23C A45G | 0.575
88 | G9A C34G C66U | ≤ 0.5
89 | G9A G18A C24A G39A A43C | 0.558
90 | G9A G12A C49U | 0.692
91 | G9A G10A U28C | ≤ 0.5
92 | G9A U47A A69U | 0.676
93 | G9A U13C A21U A36G A40C A69U | ≤ 0.5
94 | G9C A14G | 0.579
95 | G9A U16C G41A G58A | ≤ 0.5
96 | G9A G10C G25C C33U C62A C66U | ≤ 0.5

Row | Variant | yeast fitness
97 | G9A C34U | 0.793
98 | G9A C34A | 0.704
99 | G9A G25C A42C | 1
100 | G9A U47G | 0.626
101 | G9A U47C | 0.909
102 | G9C A14G C29U A36C A45G G67U | ≤ 0.5
103 | G9A G48A G50C | 0.581
104 | G9A G23A G25C U28C | ≤ 0.5
105 | G9A C46G C49U A69U | 1.11
106 | G9A G10A C31G G52A | 0.531
107 | G9A U28C G44A G51C G58C | 0.51
108 | G9A C60G | 0.629
109 | G9A U26G A57U | 0.631
110 | G9A U19C C66U | 0.742
111 | G9C A14C C66U | ≤ 0.5
112 | G9A U54A | 0.696
113 | G9A G52A C61U A69C | ≤ 0.5
114 | G9C A15U C31U U35C G51C G56A C62G | ≤ 0.5
115 | G9A U35C A42U | ≤ 0.5
116 | G9C A14G A45G | ≤ 0.5
117 | G9A U19G A37C A43U C46G | 0.581
118 | G9A C31U U53A | 0.638
119 | G9C A15C G52C | ≤ 0.5
120 | G9A U16A A42C U53C A65C | ≤ 0.5

Row | Variant | yeast fitness
121 | G9A U19G C31G | ≤ 0.5
122 | G9A U13A A65G C66U | ≤ 0.5
123 | G9A G10C G17A G25A C31U | ≤ 0.5
124 | G9A C31A A42C | 0.54
125 | G9A G41A | 1.02
126 | G9A U16A G25C C46G | 0.588
127 | G9A C33U A36C A45C G48A C55A | ≤ 0.5
128 | G9C A14C U16C C27U C29A C33G C66A | 0.577
129 | G9A C31U A40G G52C A65G A69G | ≤ 0.5
130 | G9A G10A C31G G52A C62A | ≤ 0.5
131 | G9A G39C G44C C55A | 0.606
132 | G9A G58A | 0.918
133 | G9A U47C G48C U59A C66A A69C | ≤ 0.5
134 | G9A U53A | 0.701
135 | G9A C66A | 0.775
136 | G9A C66G | 0.703
137 | G9A C33U A36U U59A | ≤ 0.5
138 | G9A G10A A21G G56A A65U | ≤ 0.5
139 | G9A G17C A45U A65C | 0.583
140 | G9A C49A | 0.654
141 | G9A C49G | 0.896
142 | G9A U28C G38A G44A G51C G58C | ≤ 0.5
143 | G9C A14G U16G G23A C33A G44A C66U | ≤ 0.5
144 | G9C A14G C66U | ≤ 0.5

Row | Variant | yeast fitness
145 | G9A U13G A36G U59A | 0.68
146 | G9A C55G U64A | ≤ 0.5
147 | G9A U13C C27G U53A C60A A65G | ≤ 0.5
148 | G9A G38C | 0.758
149 | G9A U19A U26A C34U | ≤ 0.5
150 | G9A C34U C61G | 0.521
151 | G9A U16C A20C A40G C55U | ≤ 0.5
152 | G9A C46G | 0.993
153 | G9A G25C C30U A57G | 0.526
154 | G9A C62A C66U | ≤ 0.5
155 | G9A U16C C30G C34G A40G C61G A69G | ≤ 0.5
156 | G9A G12U A14U A37U C49G C60G | ≤ 0.5
157 | G9A U13A A69U | 0.811
158 | G9A U13A A69C | 0.809
159 | G9A G12U A14U U53A | 0.529
160 | G9A C62U A70U | 0.68
161 | G9A G68A A69C | 0.802
162 | G9C A14G C55G C61U | ≤ 0.5
163 | G9C A15G A21G C49G C60A | ≤ 0.5
164 | G9A G56A C62U G67A | 0.525
165 | G9A G44A G48A G50C | ≤ 0.5
166 | G9A C46G U53C A65G | ≤ 0.5
167 | G9A G48A G68C | 0.984
